According to ChEMBL document CHEMBL4823286, “Synthesis and evaluation of novel 2,4-diaminopyrimidines bearing a sulfoxide moiety as anaplastic lymphoma kinase (ALK) inhibition agents” (Bioorg Med Chem Lett, 2021):
Active and inactive are the calls of the source. The rule behind the calls is not given here.

Columns and labels:
NCI-H2228 [1] = assay: Induction of apoptosis in human NCI-H2228 cells assessed as early apoptotic cells at 50 nM measured after 24 hrs by Annexin V-FITC/PI staining based flow cytometry assay (reference value: 2.18%); type: functional
Summary of the method: (§1)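 After 24 h or 48 h exposure (5, 25, 50 nM; DMSO 0.01% control), NCI-H2228 cells were harvested, double-stained with Annexin V-FITC and PI and run on flow cytometry. Stage percentages quantified by software; three experiments, representative shown.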

NCI-H2228 [2] = assay: Induction of apoptosis in human NCI-H2228 cells assessed as necrotic cells at 50 nM measured after 48 hrs by Annexin V-FITC/PI staining based flow cytometry assay (reference value: 2.88%); type: functional; summary of the method: as §1
NCI-H2228 [3] = assay: Cell cycle arrest in human NCI-H2228 cells assessed as accumulation of cells in G1 phase at 20 nM measured after 12 hrs by PI staining based flow cytometry method (reference value: 67.77%); type: functional
Summary of the method: (§2)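 NCI-H2228 cells exposed to 20 nM for 0, 12, 24 or 48 h, stained with PI and analysed by flow cytometry for G0/G1, S and G2/M fractions. Phase percentages quantified by analysis software; three independent experiments, representative run shown.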

NCI-H2228 [4] = assay: Induction of apoptosis in human NCI-H2228 cells assessed as late apoptotic cells at 25 nM measured after 24 hrs by Annexin V-FITC/PI staining based flow cytometry assay (reference value: 2.02%); type: functional; summary of the method: as §1
NCI-H2228 [5] = assay: Induction of apoptosis in human NCI-H2228 cells assessed as early apoptotic cells at 5 nM measured after 48 hrs by Annexin V-FITC/PI staining based flow cytometry assay (reference value: 1.58%); type: functional; summary of the method: as §1
NCI-H2228 [6] = assay: Induction of apoptosis in human NCI-H2228 cells assessed as viable cells at 50 nM measured after 48 hrs by Annexin V-FITC/PI staining based flow cytometry assay (reference value: 95.3%); type: functional; details: read-out: Activity; summary of the method: as §1
NCI-H2228 [7] = assay: Induction of apoptosis in human NCI-H2228 cells assessed as viable cells at 25 nM measured after 24 hrs by Annexin V-FITC/PI staining based flow cytometry assay (reference value: 95.6%); type: functional; details: read-out: Activity; summary of the method: as §1
NCI-H2228 [8] = assay: Cell cycle arrest in human NCI-H2228 cells assessed as accumulation of cells in S phase at 20 nM measured after 12 hrs by PI staining based flow cytometry method (reference value: 30%); type: functional; summary of the method: as §2
NCI-H2228 [9] = assay: Cell cycle arrest in human NCI-H2228 cells assessed as accumulation of cells in G2/M phase at 20 nM measured after 12 hrs by PI staining based flow cytometry method (reference value: 2.23%); type: functional; summary of the method: as §2
NCI-H2228 [10] = assay: Cell cycle arrest in human NCI-H2228 cells assessed as downregulation of Cyclin D1 protein expression at 20 nM measured after 12 to 48 hrs by western blot assay; type: functional, cell-based; details: time 12-48 hrs
Summary of the method: (§3)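 Western blot of cell-cycle regulatory proteins in NCI-H2228 cells held at 20 nM for 0, 12, 24 or 48 h. Performed three times, representative blot shown.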

NCI-H2228 [11] = assay: Induction of apoptosis in human NCI-H2228 cells assessed as necrotic cells at 5 nM measured after 24 hrs by Annexin V-FITC/PI staining based flow cytometry assay (reference value: 0.21%); type: functional; summary of the method: as §1
NCI-H2228 [12] = assay: Induction of apoptosis in human NCI-H2228 cells assessed as early apoptotic cells at 25 nM measured after 48 hrs by Annexin V-FITC/PI staining based flow cytometry assay (reference value: 1.58%); type: functional; summary of the method: as §1
NCI-H2228 [13] = assay: Induction of apoptosis in human NCI-H2228 cells assessed as early apoptotic cells at 25 nM measured after 24 hrs by Annexin V-FITC/PI staining based flow cytometry assay (reference value: 2.18%); type: functional; summary of the method: as §1
NCI-H2228 [14] = assay: Induction of apoptosis in human NCI-H2228 cells assessed as viable cells at 25 nM measured after 48 hrs by Annexin V-FITC/PI staining based flow cytometry assay (reference value: 95.3%); type: functional; details: read-out: Activity; summary of the method: as §1
NCI-H2228 [15] = assay: Cell cycle arrest in human NCI-H2228 cells assessed as accumulation of cells in G1 phase at 20 nM measured after 48 hrs by PI staining based flow cytometry method (reference value: 67.77%); type: functional; summary of the method: as §2
NCI-H2228 [16] = assay: Induction of apoptosis in human NCI-H2228 cells assessed as viable cells at 5 nM measured after 48 hrs by Annexin V-FITC/PI staining based flow cytometry assay (reference value: 95.3%); type: functional; details: read-out: Activity; summary of the method: as §1
NCI-H2228 [17] = assay: Induction of apoptosis in human NCI-H2228 cells assessed as early apoptotic cells at 50 nM measured after 48 hrs by Annexin V-FITC/PI staining based flow cytometry assay (reference value: 1.58%); type: functional; summary of the method: as §1
NCI-H2228 [18] = assay: Cell cycle arrest in human NCI-H2228 cells assessed as downregulation of CDK4 protein expression at 20 nM measured after 12 to 48 hrs by western blot assay; type: functional, cell-based; details: time 12-48 hrs; summary of the method: as §3
NCI-H2228 [19] = assay: Induction of apoptosis in human NCI-H2228 cells assessed as late apoptotic cells at 50 nM measured after 48 hrs by Annexin V-FITC/PI staining based flow cytometry assay (reference value: 0.23%); type: functional; summary of the method: as §1
NCI-H2228 [20] = assay: Cell cycle arrest in human NCI-H2228 cells assessed as accumulation of cells in S phase at 20 nM measured after 24 hrs by PI staining based flow cytometry method (reference value: 30%); type: functional; summary of the method: as §2
NCI-H2228 [21] = assay: Induction of apoptosis in human NCI-H2228 cells assessed as late apoptotic cells at 25 nM measured after 48 hrs by Annexin V-FITC/PI staining based flow cytometry assay (reference value: 0.23%); type: functional; summary of the method: as §1
NCI-H2228 [22] = assay: Cell cycle arrest in human NCI-H2228 cells assessed as accumulation of cells in G1 phase at 20 nM measured after 24 hrs by PI staining based flow cytometry method (reference value: 67.77%); type: functional; summary of the method: as §2
NCI-H2228 [23] = assay: Induction of apoptosis in human NCI-H2228 cells assessed as early apoptotic cells at 5 nM measured after 24 hrs by Annexin V-FITC/PI staining based flow cytometry assay (reference value: 2.18%); type: functional; summary of the method: as §1
NCI-H2228 [24] = assay: Induction of apoptosis in human NCI-H2228 cells assessed as viable cells at 50 nM measured after 24 hrs by Annexin V-FITC/PI staining based flow cytometry assay (reference value: 95.6%); type: functional; details: read-out: Activity; summary of the method: as §1
NCI-H2228 [25] = assay: Antiproliferative activity against human NCI-H2228 cells assessed as inhibition of cell proliferation measured by CCK8 assay; type: functional, cell-based
Summary of the method: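 Cell proliferation inhibition; IC50 given as mean ± SD of three independent experiments.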

NCI-H2228 [26] = assay: Inhibition of cell migration in human NCI-H2228 cells assessed as reduction in wound closure at 25 nM measured after 12 to 24 hrs by wound healing assay based phase contrast microscopy method; type: functional; details: time 12-24 hrs
Summary of the method: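 Wound-closure migration: NCI-H2228 cells kept in 1640 medium containing compound for 12 h or 24 h, photographed by phase contrast microscopy (4× objective); untreated control for comparison. Three experiments.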

NCI-H2228 [27] = assay: Induction of apoptosis in human NCI-H2228 cells assessed as late apoptotic cells at 50 nM measured after 24 hrs by Annexin V-FITC/PI staining based flow cytometry assay (reference value: 2.02%); type: functional; summary of the method: as §1
NCI-H2228 [28] = assay: Cell cycle arrest in human NCI-H2228 cells assessed as accumulation of cells in S phase at 20 nM measured after 48 hrs by PI staining based flow cytometry method (reference value: 30%); type: functional; summary of the method: as §2

`CCC(=O)Nc1cc(Nc2ncc(Cl)c(Nc3ccc(F)cc3[S+]([O-])CC)n2)c(OC)cc1N1CCN(C)CC1` (stereo not drawn) was tested, and the Activity (NCI-H2228 [1]) was 18.3%, the Activity (NCI-H2228 [2]) was 4.55% and the Activity (NCI-H2228 [3]) was 71.23%. The Activity (NCI-H2228 [4]) was 9.63%, the Activity (NCI-H2228 [5]) was 8.19% and the viability at 0.05 µM (NCI-H2228 [6]) was 10.1%. It also gave a viability at 0.025 µM (NCI-H2228 [7]) of 76.3%, an Activity (NCI-H2228 [8]) of 20.22% and an Activity (NCI-H2228 [9]) of 8.55%. The Activity (NCI-H2228 [10]) was “Active”, the Activity (NCI-H2228 [11]) was 0.17% and the Activity (NCI-H2228 [12]) was 19.9%. It also gave an Activity (NCI-H2228 [13]) of 13.9%, a viability at 0.025 µM (NCI-H2228 [14]) of 42.8% and an Activity (NCI-H2228 [15]) of 86.49%. For the same compound, the viability at 0.005 µM (NCI-H2228 [16]) was 77%, the Activity (NCI-H2228 [17]) was 7.9% and the Activity (NCI-H2228 [18]) was “Active”. For the same compound, the Activity (NCI-H2228 [19]) was 77.5%, the Activity (NCI-H2228 [20]) was 10.21% and the Activity (NCI-H2228 [21]) was 37.1%. It also gave an Activity (NCI-H2228 [22]) of 82.13%, an Activity (NCI-H2228 [23]) of 9.56% and a viability at 0.05 µM (NCI-H2228 [24]) of 76.1%. For the same compound, the IC50 (NCI-H2228 [25]) was 24.4 nM, the Activity (NCI-H2228 [26]) was “Active” and the Activity (NCI-H2228 [27]) was 5.14%. For the same compound, the Activity (NCI-H2228 [28]) was 10.1%.
